Holding throughout (assay type): functional
Assay [1] has as its system HaCaT. In words: Anti-inflammatory activity in human HaCaT cells assessed as inhibition of LPS-induced TNF-alpha production at 10 uM after 24 hrs by ELISA relative to LPS alone. The method in brief: (§1)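 HaCaT keratinocytes (DMEM, 4 g/L glucose, 10% FBS, 1% pen-strep) seeded 5 × 10^3 cells/well and allowed to adhere 24 h. Compounds added for 1 h alone, then with E. coli LPS (5 μg/mL) for 24 h. IL-6 or TNF-α measured in supernatants by ELISA (pg/mL) and expressed as % inhibition vs LPS alone. Indomethacin 10 μM served as reference. Mean ± SEM, n = 3.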
(In an ELISA, binding on a coated surface is turned into a signal by an enzyme label.)

Assay [2] has as its system HaCaT. Put plainly: Anti-inflammatory activity in human HaCaT cells assessed as inhibition of LPS-induced IL-6 production at 10 uM after 24 hrs by ELISA relative to LPS alone. The procedure, abridged: as §1
The test system of assay [3] is HaCaT. Put plainly: Anti-inflammatory activity in human HaCaT cells assessed as inhibition of LPS-induced IL-6 production at 50 uM after 24 hrs by ELISA relative to LPS alone. The procedure, abridged:
as §1

Assay [4] concerns HaCaT. Put plainly: Anti-inflammatory activity in human HaCaT cells assessed as inhibition of LPS-induced TNF-alpha production at 12.5 uM after 24 hrs by ELISA relative to LPS alone. The method in brief:
as §1

Assay [5] deals with HaCaT. In words: Anti-inflammatory activity in human HaCaT cells assessed as inhibition of LPS-induced IL-6 production at 25 uM after 24 hrs by ELISA relative to LPS alone. The procedure, abridged: as §1
Assay [6] deals with HaCaT. In words: Anti-inflammatory activity in human HaCaT cells assessed as inhibition of LPS-induced IL-6 production at 12.5 uM after 24 hrs by ELISA relative to LPS alone. The procedure, abridged: as §1
Assay [7] deals with HaCaT. Put plainly: Anti-inflammatory activity in human HaCaT cells assessed as inhibition of LPS-induced TNF-alpha production at 50 uM after 24 hrs by ELISA relative to LPS alone. The method in brief: as §1
Assay [8] deals with HaCaT. Put plainly: Anti-inflammatory activity in human HaCaT cells assessed as inhibition of LPS-induced occluding expression at 12.5 uM after 24 hrs by FACS analysis (rvb = 30.17 +/- 5.98). Background: In flow cytometry, cells or beads pass a laser one at a time.
Assay [9] has as its system HaCaT. Put plainly: Anti-inflammatory activity in human HaCaT cells assessed as inhibition of LPS-induced nitrotyrosine production at 50 uM after 24 hrs by FACS analysis relative to LPS alone. The method in brief: (§2)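 Cells were HaCaT seeded at 5 × 10^3 cells/well and pretreated with compound 1 h, then exposed to LPS (5 μg/mL) for 24 h. They were collected, PBS-washed, fixed 20 min and permeabilized 30 min, then stained 1 h with anti-nitrotyrosine antibody plus fluorescent secondary. Fluorescence was read by flow cytometry and expressed as % inhibition vs LPS alone. Mean ± SEM, n = 3.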

Assay [10] concerns HaCaT. Put plainly: Anti-inflammatory activity in human HaCaT cells assessed as inhibition of LPS-induced claudin-1 expression at 25 uM after 24 hrs by FACS analysis (rvb = 31.19 +/- 0.77).
For assay [11], the system named is HaCaT. Put plainly: Anti-inflammatory activity in human HaCaT cells assessed as inhibition of LPS-induced claudin-1 expression at 12.5 uM after 24 hrs by FACS analysis (rvb = 31.19 +/- 0.77).
Assay [12] concerns HaCaT. In words: Anti-inflammatory activity in human HaCaT cells assessed as inhibition of LPS-induced claudin-1 expression at 50 uM after 24 hrs by FACS analysis (rvb = 31.19 +/- 0.77).
Assay [13] has as its system HaCaT. In words: Anti-inflammatory activity in human HaCaT cells assessed as inhibition of LPS-induced occluding expression at 25 uM after 24 hrs by FACS analysis (rvb = 30.17 +/- 5.98).
For assay [14], the system named is HaCaT. In words: Anti-inflammatory activity in human HaCaT cells assessed as inhibition of LPS-induced TNF-alpha production at 25 uM after 24 hrs by ELISA relative to LPS alone. The procedure, abridged:
as §1

In assay [15] the test system is HaCaT. In words: Anti-inflammatory activity in human HaCaT cells assessed as inhibition of LPS-induced occluding expression at 50 uM after 24 hrs by FACS analysis (rvb = 30.17 +/- 5.98).
Assay [16] concerns HaCaT. Put plainly: Anti-inflammatory activity in human HaCaT cells assessed as inhibition of LPS-induced nitrotyrosine production at 12.5 uM after 24 hrs by FACS analysis relative to LPS alone. The method in brief:
as §2

Assay [17] deals with HaCaT. Put plainly: Anti-inflammatory activity in human HaCaT cells assessed as inhibition of LPS-induced nitrotyrosine production at 25 uM after 24 hrs by FACS analysis relative to LPS alone. The method in brief:
as §2

`COc1ccc2c(c1)c(CC(=O)O)c(C)n2C(=O)c1ccc(Cl)cc1` [INDOMETHACIN]: the inhibition at 10 µM was determined as 77% in [1] and 88.5% in [2].

Take `CC1=C(CCc2ccoc2)[C@@]2(C)CC[C@@H](O)C(C)(C)[C@@H]2[C@H](O)C1=O`: the values for the inhibition at 50 µM in [3], in assay [7] and in [9] were 81%, 68% and 56%, respectively. For the same molecule, the inhibition at 12.5 µM in assay [4] is 39.5%; in assay [6], 65.5%; in assay [16], 5%. Moreover, the figures for the inhibition at 25 µM in assay [5], in [14] and in assay [17] were 69%, 68% and 40%, respectively. Also, the Flu intensity in [8] is on record as 18.52; in assay [10], 23.72; in assay [11], 12.24; in [12], 34.97; in assay [13], 21.1; in [15], 31.92.

One may read the inhibition as the share of the control response that was lost under treatment.

These data come from ChEMBL document CHEMBL4665743, “Labdane-Type Diterpenes from the Aerial Parts of Rydingia persica: Their Absolute Configurations and Protective Effects on LPS-Induced Inflammation in Keratinocytes” (2020).
